Measured values as given in ChEMBL document CHEMBL3046081, “Phytotoxic effect, uptake, and transformation of biochanin A in selected weed species” (J Agric Food Chem, 2012).
Activity calls are given as the source filed them. No cut-off for these calls is given here.

Tests used:
[1] = system: Root; experiment: Drug metabolism in Echinochloa crus-galli (barnyard grass) root assessed as transformation to dihydrobiochanin A at 400 uM after 14 days measured per gm of dry weight by LC-MS analysis; format: ADME; conditions: 336 h
Outline: (§1)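 Pregerminated seeds, 14 per container, transplanted onto 0.5% agar medium containing biochanin A. Grown at 24 ± 1 °C under a 16 h light/8 h dark photoperiod and harvested 14 days after transplanting. Roots and shoots collected separately, blotted, washed twice, then freeze-dried. Tissue extracted by ASE at 40 °C and analysed by LC-ESI-MS against commercial standards. Two replicates per treatment.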

[2] = system: Root; experiment: Drug metabolism in Geranium molle root assessed as transformation to genistein at 400 uM after 14 days measured per gm of dry weight by LC-MS analysis; format: ADME; conditions: 336 h; outline: as §1
[3] = system: Shoot; experiment: Drug metabolism in Geranium molle shoot assessed as transformation to pratensein at 20 uM after 14 days measured per gm of dry weight by LC-MS analysis; format: ADME; conditions: 336 h; outline: as §1
[4] = system: Echinochloa crus-galli; experiment: Phytotoxicity against Echinochloa crus-galli (barnyard grass) assessed as root growth inhibition at 100 to 400 uM after 2 weeks by agar medium bioassay; format: functional, organism-based
Outline: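 Agar bioassay with eight biochanin A doses (0–400 µM). Seeds were pregerminated 48 h at room temperature, then 10 seedlings were placed per Petri dish and grown 2 weeks at 24 ± 1 °C under a 16 h light/8 h dark cycle. […]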

[5] = system: Shoot; experiment: Drug metabolism in Geranium molle shoot assessed as transformation to pratensein at 400 uM after 14 days measured per gm of dry weight by LC-MS analysis; format: ADME; conditions: 336 h; outline: as §1
[6] = system: Shoot; experiment: Drug metabolism in Geranium molle shoot assessed as transformation to dihydrobiochanin A at 20 uM after 14 days measured per gm of dry weight by LC-MS analysis; format: ADME; conditions: 336 h; outline: as §1
[7] = system: Shoot; experiment: Drug metabolism in Geranium molle shoot assessed as transformation to dihydrobiochanin A at 400 uM after 14 days measured per gm of dry weight by LC-MS analysis; format: ADME; conditions: 336 h; outline: as §1
[8] = system: Root; experiment: Drug metabolism in Silene noctiflora root assessed as transformation to dihydrobiochanin A at 400 uM after 14 days measured per gm of dry weight by LC-MS analysis; format: ADME; conditions: 336 h; outline: as §1
[9] = system: Root; experiment: Drug metabolism in Silene noctiflora root assessed as transformation to dihydrobiochanin A at 20 uM after 14 days measured per gm of dry weight by LC-MS analysis; format: ADME; conditions: 336 h; outline: as §1
[10] = system: Root; experiment: Drug metabolism in Geranium molle root assessed as transformation to genistein at 20 uM after 14 days measured per gm of dry weight by LC-MS analysis; format: ADME; conditions: 336 h; outline: as §1
[11] = system: Root; experiment: Drug metabolism in Geranium molle root assessed as transformation to pratensein at 400 uM after 14 days measured per gm of dry weight by LC-MS analysis; format: ADME; conditions: 336 h; outline: as §1
[12] = system: Shoot; experiment: Drug metabolism in Silene noctiflora shoot assessed as transformation to pratensein at 400 uM after 14 days measured per gm of dry weight by LC-MS analysis; format: ADME; conditions: 336 h
Outline: (§2)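 Pregerminated seeds (14 per container) were grown on 20 mL 0.5% agar medium containing biochanin A, at 24 ± 1 °C with a 16 h light/8 h dark cycle. There were two replicates per treatment: 14 containers for S. noctiflora, 9 for G. molle and E. crus-galli. At 14 days, roots and shoots were harvested separately, washed, blotted and freeze-dried. Extraction was ASE at 40 °C, 1600 psi, 3 cycles. Analysis was LC-ESI-MS SIM against standards.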

[13] = system: Root; experiment: Drug metabolism in Silene noctiflora root assessed as transformation to pratensein at 400 uM after 14 days measured per gm of dry weight by LC-MS analysis; format: ADME; conditions: 336 h; outline: as §1
[14] = system: Root; experiment: Drug metabolism in Geranium molle root assessed as transformation to p-coumaric acid at 20 uM after 14 days measured per gm of dry weight by LC-MS analysis; format: ADME; conditions: 336 h; outline: as §1
[15] = system: Silene noctiflora; experiment: Phytotoxicity against Silene noctiflora assessed as root growth inhibition after 2 weeks by agar medium bioassay; format: functional, organism-based; conditions: 336 h
Outline: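 Agar bioassay with eight biochanin A doses (0–400 µM). Seeds were pregerminated 48 h at room temperature, then 10 seedlings (1–2 mm radicle) were placed per Petri dish. Plants grew 2 weeks at 24 ± 1 °C under a 16 h light/8 h dark cycle. Root length was measured, and EC values were taken from a four-parameter log-logistic nonlinear regression fit.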

[16] = system: Root; experiment: Drug metabolism in Echinochloa crus-galli (barnyard grass) root assessed as transformation to p-coumaric acid at 400 uM after 14 days measured per gm of dry weight by LC-MS analysis; format: ADME; conditions: 336 h; outline: as §1
[17] = system: Root; experiment: Drug metabolism in Echinochloa crus-galli (barnyard grass) root assessed as transformation to p-coumaric acid at 20 uM after 14 days measured per gm of dry weight by LC-MS analysis; format: ADME; conditions: 336 h; outline: as §1
[18] = system: Root; experiment: Drug metabolism in Geranium molle root assessed as transformation to sissotrin at 20 uM after 14 days measured per gm of dry weight by LC-MS analysis; format: ADME; conditions: 336 h; outline: as §1
[19] = system: Root; experiment: Drug uptake in Geranium molle root at 400 uM after 14 days measured per gm of dry weight by LC-MS analysis; format: ADME; conditions: 336 h; outline: as §2
[20] = system: Root; experiment: Drug metabolism in Echinochloa crus-galli (barnyard grass) root assessed as transformation to pratensein at 20 uM after 14 days measured per gm of dry weight by LC-MS analysis; format: ADME; conditions: 336 h; outline: as §1
[21] = system: Root; experiment: Drug metabolism in Silene noctiflora root assessed as transformation to sissotrin at 400 uM after 14 days measured per gm of dry weight by LC-MS analysis; format: ADME; conditions: 336 h; outline: as §1
[22] = system: Root; experiment: Drug metabolism in Geranium molle root assessed as transformation to dihydrobiochanin A at 20 uM after 14 days measured per gm of dry weight by LC-MS analysis; format: ADME; conditions: 336 h; outline: as §1
[23] = system: Root; experiment: Drug uptake in Geranium molle root at 20 uM after 14 days measured per gm of dry weight by LC-MS analysis; format: ADME; conditions: 336 h; outline: as §2
[24] = system: Shoot; experiment: Drug metabolism in Silene noctiflora shoot assessed as transformation to pratensein at 20 uM after 14 days measured per gm of dry weight by LC-MS analysis; format: ADME; conditions: 336 h; outline: as §1
[25] = system: Root; experiment: Drug metabolism in Silene noctiflora root assessed as transformation to genistein at 400 uM after 14 days measured per gm of dry weight by LC-MS analysis; format: ADME; conditions: 336 h; outline: as §1
[26] = system: Leaf; experiment: Drug recovery in leaf of Secale cereale (rye) at 5 ng/g by LC-MS analysis
[27] = system: Root; experiment: Drug metabolism in Silene noctiflora root assessed as transformation to genistein at 20 uM after 14 days measured per gm of dry weight by LC-MS analysis; format: ADME; conditions: 336 h; outline: as §1
[28] = system: Root; experiment: Drug metabolism in Geranium molle root assessed as transformation to pratensein at 20 uM after 14 days measured per gm of dry weight by LC-MS analysis; format: ADME; conditions: 336 h; outline: as §1
[29] = system: Root; experiment: Drug metabolism in Echinochloa crus-galli (barnyard grass) root assessed as transformation to dihydrobiochanin A at 20 uM after 14 days measured per gm of dry weight by LC-MS analysis; format: ADME; conditions: 336 h; outline: as §1
[30] = system: Shoot; experiment: Drug metabolism in Geranium molle shoot assessed as transformation to sissotrin at 20 uM after 14 days measured per gm of dry weight by LC-MS analysis; format: ADME; conditions: 336 h; outline: as §1
[31] = system: Shoot; experiment: Drug uptake in Silene noctiflora shoot at 400 uM after 14 days measured per gm of dry weight by LC-MS analysis; format: ADME; conditions: 336 h; outline: as §2
[32] = system: Leaf; experiment: Drug recovery in leaf of Secale cereale (rye) at 50 ng/g by LC-MS analysis

COc1ccc(-c2coc3cc(O)cc(O)c3c2=O)cc1 [BIOCHANIN]
Drug metabolism [1]: 0.27 µmol | Drug metabolism [2]: 0.08 µmol | Drug metabolism [3]: 0.02 µmol | Activity [4]: inactive | Drug metabolism [5]: 0.05 µmol | Drug metabolism [6]: 0.01 µmol | Drug metabolism [7]: 0.02 µmol | Drug metabolism [8]: 0.07 µmol | Drug metabolism [9]: 0.01 µmol | Drug metabolism [10]: 0.05 µmol | Drug metabolism [11]: 0.32 µmol | Drug metabolism [12]: 0.06 µmol | Drug metabolism [13]: 0.11 µmol | Drug metabolism [14]: 0.06 µmol | EC25 [15]: 5.2 µM | EC50 [15]: 35.8 µM | Drug metabolism [16]: 0.11 µmol | Drug metabolism [17]: 0.15 µmol | Drug metabolism [18]: 36.06 µmol | Drug uptake [19]: 11.46 µmol | Drug metabolism [20]: 0.38 µmol | Drug metabolism [21]: 2.99 µmol | Drug metabolism [22]: 0.38 µmol | Drug uptake [23]: 9.93 µmol | Drug metabolism [24]: 0.1 µmol | Drug metabolism [25]: 0.13 µmol | Drug recovery [26]: 93% | Drug metabolism [27]: 0.08 µmol | Drug metabolism [28]: 0.66 µmol | Drug metabolism [29]: 0.05 µmol | Drug metabolism [30]: 1.5 µmol | Drug uptake [31]: 1.11 µmol | Drug recovery [32]: 93%
